Assay outcomes (PubChem)
KLK5 inh = inhibitors of human kallikrein 5 | 210,000 compounds, 0.59% hits | recombinant hK5, fluorogenic AMC substrate cleavage | inhibition, % at 5 µM | Q9Y337;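 active means inhibition of 40% or more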;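 further: 0% = enzyme controls without compound and 100% = no-enzyme blanks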
FXIIa inh 1536 = blocks human coagulation factor XIIa protease activity; P00748; inhibition, % at 5 µM; 220,000 compounds, 0.3% hits; purified FXIIa, Boc-QGR-AMC fluorogenic substrate, 2 h; in the data active means inhibition above about 40%;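 further: 0% = enzyme with no compound and 100% = blank without enzyme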
Target sequence (P00748 20-372 limits assumed): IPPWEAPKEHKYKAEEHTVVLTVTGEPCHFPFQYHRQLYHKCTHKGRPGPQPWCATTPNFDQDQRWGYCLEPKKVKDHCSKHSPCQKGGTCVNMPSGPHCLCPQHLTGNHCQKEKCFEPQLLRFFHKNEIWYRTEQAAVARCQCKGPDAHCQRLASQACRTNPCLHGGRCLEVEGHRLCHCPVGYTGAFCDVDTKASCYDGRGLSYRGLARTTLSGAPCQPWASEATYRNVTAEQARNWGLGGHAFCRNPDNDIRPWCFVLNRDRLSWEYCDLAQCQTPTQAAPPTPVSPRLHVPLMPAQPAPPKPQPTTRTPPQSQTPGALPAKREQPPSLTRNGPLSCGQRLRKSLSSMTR
Target sequence (P00748 373-615 limits assumed): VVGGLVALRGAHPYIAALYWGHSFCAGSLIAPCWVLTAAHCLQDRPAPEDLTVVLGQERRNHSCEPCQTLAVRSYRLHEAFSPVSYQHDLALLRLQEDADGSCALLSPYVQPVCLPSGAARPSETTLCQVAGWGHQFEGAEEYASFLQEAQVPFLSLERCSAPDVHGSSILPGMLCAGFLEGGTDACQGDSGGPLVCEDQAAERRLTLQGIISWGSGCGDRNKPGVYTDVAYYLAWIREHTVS
Thrombin inh = thrombin (human) inhibition. P00734. alpha-thrombin, Boc-VPR-AMC fluorogenic substrate cleavage. inhibition, % at 5 µM. 220,000 compounds, 0.26% hits;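 active means inhibition at or above 40%; inactive means inhibition below 40%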;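 further: 0% = enzyme with no compound and 100% = wells without enzyme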
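System – human alpha-thrombin protein · Reagent – Boc-VPR-AMC substrate, 15 µM final · Compound – 5 µM single dose in 0.2% DMSO · Schedule – reaction at room temperature · Technique – AMC fluorescence at 355 nm excitation and 460 nm emission · Read-out basis – % inhibition relative to enzyme controls and enzyme-free blanks · Control set – no-compound enzyme wells and no-enzyme blanks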
FXIa inh 1536 = blocks human coagulation factor XIa protease activity | P03951 | purified FXIa, Boc-Glu-Ala-Arg-AMC fluorogenic substrate | inhibition, % at 5 µM | 220,000 compounds, 0.14% hits;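 active means inhibition of at least 40%; inactive means inhibition below 40%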;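 further: fluorescence of freed AMC excited at 355 nm; 0% = enzyme without compound and 100% = no enzyme blank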
EP2 modulator = EP2 receptor (human) modulation. AID 940. P43116. induction, % at 25 µM. EP2-expressing cells, cAMP HTRF FRET, PGE2 co-stimulation. 260,000 compounds, 0.83% hits;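 active means compounds whose cAMP rise, as percent of the full-agonist control response, exceeds 60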;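 further: rat C6 glioma line stably carrying human EP2 under a CMV promoter; the protocol text gives 20 µM as final concentration; 100% = response of wells given 1 µM PGE2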
EP2 antag = EP2 receptor (human) inhibition | P43116 | C6 glioma cells expressing human EP2, cAMP TR-FRET; cells stimulated with saturating PGE2 | inhibition, % at 25 µM | 260,000 compounds, 0.52% hits;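 active means percent inhibition above 40 after rounding to a whole number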;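 further: rat C6 glioma host cells with rolipram phosphodiesterase inhibitor present; the protocol text gives 20 µM as final concentration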
Active calls of the source: *; / = not tested or not shown; ! = a repeat was not active. Shown are actives, neighbours in structure and some others; about 2.1% of the full set was active somewhere.

SMILES	KLK5 inh	FXIIa inh 1536	Thrombin inh	FXIa inh 1536	EP2 modulator	EP2 antag
COc1ccc(NC(=O)/C=C/C(=O)O)c(OC)c1	-5	2	-14	-4	75*	3
CCOC(=O)c1c(-c2cccs2)csc1N	21	21	8	7	55	10
CCOc1ccc(NC(=O)c2c(NCc3cccn3C)sc3c2CCC3)cc1	/	/	/	/	-168	39
CC(C)Cn1cnc2c1c(=O)n(C)c(=O)n2C	-2	5	-14	-3	23	8
CC1(C)N=C(N)N=C(N)N1c1cccc(CSc2ccccc2)c1	/	/	/	/	20	52*
Cc1ccc(S(=O)(=O)CCN2C=CC(C(F)(F)F)=NCC2)cc1	34	41*	4	21	9	15
N#CCn1cc(/C=C2\C(=O)NC(=O)N(c3ccc(Cl)cc3)C2=O)c2ccccc21	/	/	/	/	-107	84*
CCOC(=O)NC(=O)CSc1nc2ccc(OCC)cc2[nH]1	-8	22	3	2	-1	/
O=C(Nc1ccc(N2CCN(C(=O)c3ccccc3)CC2)cc1)c1ccc([N+](=O)[O-])o1	/	4	-4	0	-48	49*
CCN(CC(=O)NC(C)C)Cc1nc2c(Br)cc(Br)cc2c(=O)[nH]1	-24	2	0	-5	65*	13
CNC(=O)NNC(=O)c1nc(-c2ccccc2)c(C)o1	42*	27	24	33	28	16
OCc1ccncc1.OCc1ccncc1.[Cl][Pt]([Cl])([Cl])[Cl]	/	/	/	/	-14	69*
COC(=O)c1cc2occc2n1Cc1c(F)cccc1Cl	-10	14	2	0	64*	15
CCCS(=O)(=O)C(=C(Nc1ccccc1)Nc1ccccc1)S(=O)(=O)CCC	2	16	2	4	63*	5
Cc1nn(C)cc1NC(=O)CC12CC3CC(CC(C3)C1)C2	52*	6	1	4	2	8
Clc1cccc(-c2nc(NCCCN3CCOCC3)c3ccccc3n2)c1	/	7	-7	0	-32	7
N#Cc1cc(-c2ccccc2Cl)no1	/	/	/	/	-75	12
CC12CN3CC(C)(CN(C1)C3c1ccc(Br)cc1)C2=O (stereo not given)	68*	11	7	-3	13	17
COC(=O)c1ccccc1NC(=O)CSc1nc(-c2ccco2)cc(C(F)(F)F)n1	-27	6	2	4	65*!	6
CCc1cc2cc3c(cc2nc1SCC(=O)Nc1cc(C)on1)OCO3	-17	13	0	5	73*!	17
CCCC(c1nnnn1C(C)(C)CC)N(Cc1ccc(F)cc1)Cc1cc2ccc(C)cc2[nH]c1=O (stereo not given)	/	/	/	/	-6	7
O=C(O)c1ccc(CNCc2ccccc2Cl)cc1	-29	-8	-16	-4	26	10
O=c1[nH]c2ccccc2n2nnnc12	/	/	/	/	23	7
O=C(Nc1cccc(S(=O)(=O)N2CCOCC2)c1)c1ccc2ccccc2n1	3	7	0	2	-17	7
CC(C)C(=O)N1CCN(c2ccc(NC(=O)c3ccc([N+](=O)[O-])o3)cc2)CC1	-9	0	3	-5	-77	12
SMILES	KLK5 inh	FXIIa inh 1536	Thrombin inh	FXIa inh 1536	EP2 modulator	EP2 antag
Nc1nc(CN2CCOCC2)cs1	-4	15	0	1	21	8
Cc1nn(CCC(=O)N2CCN(CCOc3ccc(F)cc3)CC2)c(C)c1C	/	/	/	/	-10	6
O=C(C1=C(O)C(=O)N(CC2CCCO2)C1c1cccc(F)c1)c1ccco1 (stereo not given)	/	/	/	/	45	15
COc1cccc(C(=O)N/N=C/c2ccc(OC3CSC3)cc2)c1	45*	25	25	19	-4	10
Cc1nn2c(C(F)(F)F)c3c(nc2c1-c1ccccc1)CCC3	2	8	-14	-4	62*	7
COc1cc(C(=O)N2CC(C)CC(C)C2)cc(OC)c1OC (stereo not given)	/	/	/	/	-10	18
CN(C)Cc1cc(C(C)(C)C)cc(C(C)(C)C)c1O	0	5	-8	3	10	11
CC(=O)Nc1ccc(S(=O)(=O)N(Cc2ccccc2)c2ccccc2F)cc1	3	9	-6	-1	64*	7
CC(=O)N(CCc1cccc(C)c1)Cc1cc2cc(C)c(C)cc2[nH]c1=O	/	/	/	/	-69	5
Cc1ccc(NC(=O)c2ccc3nccnc3c2)cc1C	/	/	/	/	-42	15
O=[N+]([O-])c1ccc(O)c(/C=N/n2c(CO)nc3ccccc32)c1	-4	9	2	-4	-29	7
O=C1NC(=O)/C(=C/c2cccc([N+](=O)[O-])c2)N1	-8	5	0	-7	-19	6
O=C1C=CC(=O)N1CCNc1ncc(C(F)(F)F)cc1Cl	-6	7	-2	7	-50	101*
CCCc1c(C)nc2ccccc2c1SCCC#N	-6	13	2	2	23	7
COC(=O)c1cc(C(=O)c2cc(F)ccc2O)cn2c(=O)c3c(C)c(C)sc3nc12	2	7	1	6	-4	12
CC(=O)[C@]1(O)CC[C@@H]2[C@H]3C[C@@H](C)C4=CC(=O)CC[C@@]4(C)[C@@H]3[C@@H](O)C[C@]21C	/	/	/	/	4	50*
Cc1ccc(-c2noc(CN3CCC(C(N)=O)CC3)n2)cc1	86*	26	104*	2	16	/
COc1ccccc1NC(=O)N(CCc1cccc(C)c1)Cc1cc2c(C)ccc(C)c2[nH]c1=O	/	/	/	/	29	8
CN(C)Cc1nc2ccccc2c(=O)n1Cc1nc(-c2cccc([N+](=O)[O-])c2)cs1	-4	8	-5	-4	43	3
Cc1ccc(S(=O)(=O)N=Nc2c(O)[nH]c3cc(O)c(C(=O)O)cc23)cc1	/	/	/	/	16	41*
CC(C)C(=O)N1CCN(c2ccc(NC(=O)c3ccc([N+](=O)[O-])o3)cc2Cl)CC1	-5	2	0	-2	-46	116*
O=Cc1ccccc1-n1cccn1	-1	3	0	-1	-9	2
CC1CCN(CC[S-])CC1.O.O.[Cl][Pt]	/	/	/	/	-45	97*
Nc1ccccc1SCC(=O)N1c2ccccc2Sc2ccc(C(F)(F)F)cc21	/	/	/	/	88*	5
COc1ccc(C(=O)N2CCCC(c3nc(-c4ccc(OC)c(OC)c4)no3)C2)cc1OC (stereo not given)	/	/	/	/	1	12
CCC(C)NCCOCCOc1ccc(C)cc1OC (stereo not given)	-4	11	2	19	13	11
C/C(=N\NC(=O)CCn1nnc2ccccc21)c1cccs1	19	43*	24	11	-4	7
COc1ccc(S(=O)(=O)N(Cc2cc3cc(C)ccc3[nH]c2=O)CC2COCCO2)cc1 (stereo not given)	/	/	/	/	-8	8
CC(C)c1cc(C(=O)Nc2cccnc2)no1	45*	21	14	6	-2	7
